Data taken from ChEMBL document CHEMBL4680066, “Deacylcortivazol-like pyrazole regioisomers reveal a more accommodating expanded binding pocket for the glucocorticoid receptor” (RSC Med Chem, 2021).

Columns and labels:
[1] = biological target: T1, Glucocorticoid receptor (Homo sapiens, UniProt P04150); experiment: Induction of translocation of human glucocorticoid receptor expressed in HEK293T cells transduced with lentiviral vector expressing H2B-mCherry and GFP-GR assessed as effective dissociation constant measured every 130 sec for 22 mins by fluorescence imaging analysis; type: cell-based
T1 sequence (P04150 whole entry): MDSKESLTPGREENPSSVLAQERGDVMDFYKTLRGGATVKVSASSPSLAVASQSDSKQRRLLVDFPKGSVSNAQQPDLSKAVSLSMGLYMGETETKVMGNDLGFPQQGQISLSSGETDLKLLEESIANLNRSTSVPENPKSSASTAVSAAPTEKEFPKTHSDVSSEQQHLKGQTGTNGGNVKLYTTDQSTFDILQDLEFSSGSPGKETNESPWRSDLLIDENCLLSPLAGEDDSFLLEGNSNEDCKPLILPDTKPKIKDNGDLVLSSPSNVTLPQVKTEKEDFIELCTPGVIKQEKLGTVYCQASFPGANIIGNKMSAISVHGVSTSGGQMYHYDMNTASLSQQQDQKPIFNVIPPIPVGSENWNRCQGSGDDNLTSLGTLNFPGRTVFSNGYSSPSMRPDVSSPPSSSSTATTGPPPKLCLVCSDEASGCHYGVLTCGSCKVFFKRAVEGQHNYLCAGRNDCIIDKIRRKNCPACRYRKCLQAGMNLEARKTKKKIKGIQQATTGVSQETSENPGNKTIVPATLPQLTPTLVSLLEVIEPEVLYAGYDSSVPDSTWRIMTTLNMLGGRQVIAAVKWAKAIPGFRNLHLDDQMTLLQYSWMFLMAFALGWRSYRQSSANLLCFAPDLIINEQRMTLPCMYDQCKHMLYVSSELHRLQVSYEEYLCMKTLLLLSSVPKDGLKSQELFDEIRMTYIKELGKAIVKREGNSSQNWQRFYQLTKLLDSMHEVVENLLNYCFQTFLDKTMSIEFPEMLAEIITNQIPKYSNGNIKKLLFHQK

[2] = test system: REH; experiment: Cytotoxicity against human REH cells overexpressing GR assessed as reduction in cell viability measured after 3 days by resazurin based assay; type: functional
In short: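 REH B-ALL cells (naturally GR-null) were lentivirally infected with GFP-T2A-GR, and the top 10% GFP sorted population was used. Cells grown in RPMI + 10% FBS, seeded at 9,000 cells/well in 384-well format. DMSO serial dilutions (2500 µM to 0.01 µM stocks) were diluted 1:500 and then added 1:1, giving 0.1% final DMSO. Exposure 72 h. Read-out: PrestoBlue fluorescence (Ex 560/Em 590), normalized to DMSO-only wells. EC50 by 4-parameter fit per replicate, at least 6 replicates.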

[3] = biological target: T2, Glucocorticoid receptor (Homo sapiens) (UniProt P04150); conditions: HEK293T, filed as modulator, time 22.0 min
T2 sequence (whole entry): T1 sequence (P04150 whole entry)

[4] = Homo sapiens, REH, 72 h, read-out: EC50

Row | Compound | Kd ([1]; read-out: Kd) | EC50 [2, 4] | T1/2 [3] | EC50 ([2]; reh) | Kd ([1]; hek293t)
1 | Cc1ccc(-n2cc3c(n2)C=C2CC[C@@H]4[C@H]([C@@H](O)C[C@@]5(C)[C@H]4CC[C@]5(O)C(=O)CO)[C@@]2(C)C3)cc1 | 883 nM | 7270 nM |  |  | 
2 | C[C@]12Cc3cnn(-c4ccc(F)cc4)c3C=C1CC[C@@H]1[C@@H]2[C@@H](O)C[C@@]2(C)[C@H]1CC[C@]2(O)C(=O)CO | 2.6 nM | 1.4 nM | 2.2 min |  | 
3 | COc1cccc(-n2ncc3c2C=C2CC[C@@H]4[C@H]([C@@H](O)C[C@@]5(C)[C@H]4CC[C@]5(O)C(=O)CO)[C@@]2(C)C3)c1 |  | 346 nM | 4.17 min |  | 
4 | C[C@]12Cc3cn(-c4ccc(F)cc4)nc3C=C1CC[C@@H]1[C@@H]2[C@@H](O)C[C@@]2(C)[C@H]1CC[C@]2(O)C(=O)CO | 138 nM | 225 nM | 4.33 min |  | 
5 | C[C@@H]1C[C@H]2[C@@H]3CCC4=CC(=O)C=C[C@]4(C)[C@@]3(F)[C@@H](O)C[C@]2(C)[C@@]1(O)C(=O)CO [DEXAMETHASONE] |  | 6.7 nM |  |  | 
6 | CCCCCCn1cc2c(n1)C=C1CC[C@@H]3[C@H]([C@@H](O)C[C@@]4(C)[C@H]3CC[C@]4(O)C(=O)CO)[C@@]1(C)C2 |  |  |  | Not Active | 
7 | CCCCCCn1ncc2c1C=C1CC[C@@H]3[C@H]([C@@H](O)C[C@@]4(C)[C@H]3CC[C@]4(O)C(=O)CO)[C@@]1(C)C2 | 9 nM | 27 nM | 2.1 min |  | 
8 | C[C@]12Cc3cn(-c4ccccc4)nc3C=C1CC[C@@H]1[C@@H]2[C@@H](O)C[C@@]2(C)[C@H]1CC[C@]2(O)C(=O)CO | 2.2 nM | 1.3 nM | 2.63 min |  | 
9 | C[C@]12Cc3cnn(-c4ccccc4)c3C=C1CC[C@@H]1[C@@H]2[C@@H](O)C[C@@]2(C)[C@H]1CC[C@]2(O)C(=O)CO | 2.2 nM | 2.3 nM | 2.67 min |  | 
10 | COc1cccc(-n2cc3c(n2)C=C2CC[C@@H]4[C@H]([C@@H](O)C[C@@]5(C)[C@H]4CC[C@]5(O)C(=O)CO)[C@@]2(C)C3)c1 |  |  |  |  | Not Active
